From ChEMBL document CHEMBL4354812, “N-Benzyl/Aryl Substituted Tryptanthrin as Dual Inhibitors of Indoleamine 2,3-Dioxygenase and Tryptophan 2,3-Dioxygenase” (J Med Chem, 2019)
The source made the active and inactive calls. The calls are words filed in the database; no cut-off is given here.

Key:
[1] = biological target: T1, Indoleamine 2,3-dioxygenase 1 (Homo sapiens, UniProt P14902); experiment: Binding affinity to heme in human IDO1 assessed as Soret band red shift from 405 nm to […] at 375 uM and pH 6.5 under normal atmospheric condition by UV-vis spectroscopy analysis
Target sequence in this assay (P14902 whole entry, looked up): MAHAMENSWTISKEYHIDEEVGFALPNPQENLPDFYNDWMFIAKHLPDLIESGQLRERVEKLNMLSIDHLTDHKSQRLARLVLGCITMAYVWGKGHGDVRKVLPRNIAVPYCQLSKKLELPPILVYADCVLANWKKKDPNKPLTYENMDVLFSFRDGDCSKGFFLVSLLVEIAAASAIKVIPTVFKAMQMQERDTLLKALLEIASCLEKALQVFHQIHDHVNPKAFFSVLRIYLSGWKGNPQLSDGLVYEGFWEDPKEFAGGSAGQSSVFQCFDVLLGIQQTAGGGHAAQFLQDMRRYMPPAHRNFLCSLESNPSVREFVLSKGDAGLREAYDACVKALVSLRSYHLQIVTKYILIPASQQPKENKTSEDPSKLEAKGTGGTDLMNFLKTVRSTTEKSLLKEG

[2] = biological target: T1, Indoleamine 2,3-dioxygenase 1; experiment: Inhibition of IDO1 in IFN-gamma stimulated human HeLa cells assessed as reduction in kynurenine production incubated for 18 hrs; type: cell-based
In short: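 HeLa cells were seeded 25 000/well overnight, then exposed to inhibitor dilutions with 100 ng/mL human IFN-γ (final) for 18 h at 37 °C. Medium was treated with TCA at 50 °C for 30 min to hydrolyze NFK to Kyn. Kyn was read with 2% DMAB at 492 nm. IC50 by nonlinear regression.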
Target sequence in this assay (P14902 whole entry): as the sequence (P14902 whole entry, looked up) above

[3] = biological target: T2, Tryptophan 2,3-dioxygenase (Homo sapiens, UniProt P48775); experiment: Inhibition of human TDO transfected in HEK293 cells assessed as reduction in kynurenine production using L-tryptophan as substrate incubated for 12 hrs; type: cell-based
In short: (§1)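 U87 MG cells (hIDO2) or HEK293 cells (hTDO) were transiently transfected at 80% confluence, with empty vector as control. After 18 h, cells were seeded 2.5 × 10⁴/well in medium with 200 μM L-Trp. Compound serial dilutions were added after a further 6 h (IDO2) or 12 h (TDO). Reactions were stopped 24 h (IDO2) or 8 h (TDO) later with TCA, heated 65 °C 15 min, and Kyn read with DMAB at 492 nm. IC50 by nonlinear regression.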
Target sequence in this assay (P48775 whole entry): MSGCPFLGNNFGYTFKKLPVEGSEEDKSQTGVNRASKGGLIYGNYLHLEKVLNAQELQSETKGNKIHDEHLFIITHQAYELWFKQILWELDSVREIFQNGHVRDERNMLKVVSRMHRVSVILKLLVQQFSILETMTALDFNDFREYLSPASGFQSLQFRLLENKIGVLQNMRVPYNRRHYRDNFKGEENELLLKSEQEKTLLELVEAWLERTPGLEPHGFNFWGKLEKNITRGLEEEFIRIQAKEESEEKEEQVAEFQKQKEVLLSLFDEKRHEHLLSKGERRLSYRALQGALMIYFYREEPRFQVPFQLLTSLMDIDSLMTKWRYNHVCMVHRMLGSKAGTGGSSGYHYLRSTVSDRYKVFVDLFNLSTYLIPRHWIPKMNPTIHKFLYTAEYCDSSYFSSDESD

[4] = biological target: T2, Tryptophan 2,3-dioxygenase; experiment: Mixed uncompetitive inhibition of recombinant human TDO expressed in Escherichia coli BL21 (DE3) assessed as inhibition constant using varying concentration of L-tryptophan as substrate by Dixon plot analysis
In short: (§2)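 Enzymatic assays of the kynurenine-forming reaction were run with varying L-Trp. Ki was derived by plotting [S]/V against inhibitor concentration [I], with inhibition type assigned from the graphical pattern.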
Target sequence in this assay (P48775 whole entry): as above

[5] = biological target: T2, Tryptophan 2,3-dioxygenase; experiment: Uncompetitive inhibition of recombinant human TDO expressed in Escherichia coli BL21 (DE3) assessed as assessed as inhibition constant using varying concentration of L-tryptophan as substrate by Dixon plot analysis; in short: as §2
Target sequence in this assay (P48775 whole entry): as above

[6] = biological target: T3, Indoleamine 2,3-dioxygenase 2 (Homo sapiens, UniProt Q6ZQW0); experiment: Inhibition of human IDO2 transfected in human U87MG cells assessed as reduction in kynurenine production using L-tryptophan as substrate incubated with for 6 hrs; type: cell-based; in short: as §1
T3 sequence (Q6ZQW0 whole entry): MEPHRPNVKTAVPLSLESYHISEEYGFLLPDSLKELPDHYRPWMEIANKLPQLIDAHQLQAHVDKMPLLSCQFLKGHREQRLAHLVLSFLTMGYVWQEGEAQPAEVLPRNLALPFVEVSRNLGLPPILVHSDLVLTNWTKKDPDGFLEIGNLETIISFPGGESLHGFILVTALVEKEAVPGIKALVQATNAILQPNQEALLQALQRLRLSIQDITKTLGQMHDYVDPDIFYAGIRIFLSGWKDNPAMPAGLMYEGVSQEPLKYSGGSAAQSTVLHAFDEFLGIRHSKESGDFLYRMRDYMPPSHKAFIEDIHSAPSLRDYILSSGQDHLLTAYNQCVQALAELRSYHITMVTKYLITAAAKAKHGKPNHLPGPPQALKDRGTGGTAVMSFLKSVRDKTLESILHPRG

[7] = biological target: T2, Tryptophan 2,3-dioxygenase; experiment: Inhibition of recombinant human TDO expressed in Escherichia coli BL21 (DE3) assessed as reduction in conversion of L-tryptophan to N-formyl kynurenine using L-tryptophan as substrate after 30 mins by methylene blue assay
Target sequence in this assay (P48775 whole entry): as the sequence (P48775 whole entry) above

[8] = biological target: T1, Indoleamine 2,3-dioxygenase 1; experiment: Inhibition of recombinant human IDO1 expressed in Escherichia coli BL21 cells assessed as reduction in conversion of L-tryptophan to N-formyl kynurenine using L-tryptophan as substrate after 30 mins by methylene blue dye based microplate reader analysis
Target sequence in this assay (P14902 whole entry): as the sequence (P14902 whole entry, looked up) above

[9] = biological target: T1, Indoleamine 2,3-dioxygenase 1; experiment: Uncompetitive inhibition of recombinant human IDO1 expressed in Escherichia coli BL21 cells assessed inhibition constant using varying concentration of L-tryptophan as substrate by Dixon plot analysis; in short: as §2
Target sequence in this assay (P14902 whole entry): as the sequence (P14902 whole entry, looked up) above

[10] = biological target: T1, Indoleamine 2,3-dioxygenase 1; experiment: Noncompetitive inhibition of recombinant human IDO1 expressed in Escherichia coli BL21 cells assessed inhibition constant using varying concentration of L-tryptophan as substrate by Dixon plot analysis; in short: as §2
Target sequence in this assay (P14902 whole entry): as the sequence (P14902 whole entry, looked up) above

[11] = biological target: T1, Indoleamine 2,3-dioxygenase 1; experiment: Competitive inhibition of recombinant human IDO1 expressed in Escherichia coli BL21 cells assessed as apparent inhibition constant using varying concentration of L-tryptophan as substrate by Dixon plot analysis
Target sequence in this assay (P14902 whole entry): as the sequence (P14902 whole entry, looked up) above

[12] = biological target: T3, Indoleamine 2,3-dioxygenase 2; experiment: Inhibition of C-terminal His6-tagged human IDO2 (14 to 420 residues) expressed in Escherichia coli BL21 (DE3) assessed as reduction in conversion of L-tryptophan to N-formyl kynurenine using L-tryptophan as substrate after 30 mins by methylene blue dye based microplate reader analysis
In short: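 Recombinant enzyme with L-Trp substrate, ascorbic acid 40 mM, methylene blue 20 μM and catalase 200 μg/mL in potassium phosphate buffer. Conditions were pH 7.0 with 400 μM L-Trp for TDO, and pH 7.5 with 30 mM L-Trp for IDO2. Reaction ran 30 min at 37 °C, stopped with TCA, heated 65 °C 15 min. Kyn detected with DMAB at 492 nm. IC50 by nonlinear regression.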

[13] = biological target: T3, Indoleamine 2,3-dioxygenase 2; experiment: Uncompetitive inhibition of C-terminal His6-tagged human IDO2 (14 to 420 residues) expressed in Escherichia coli BL21 (DE3) assessed as inhibition constant using varying concentration of L-tryptophan as substrate by Dixon plot analysis; in short: as §2
[14] = biological target: T3, Indoleamine 2,3-dioxygenase 2; experiment: Noncompetitive inhibition of C-terminal His6-tagged human IDO2 (14 to 420 residues) expressed in Escherichia coli BL21 (DE3) assessed as inhibition constant using varying concentration of L-tryptophan as substrate by Dixon plot analysis; in short: as §2
Mus musculus [15] = experiment: In vivo blockade of kynurenine pathway in Kunming mouse implanted with mouse H22 cells assessed as decrease in kynurenine level in serum at 100 mg/kg, po qd for 2 weeks by HPLC analysis; type: functional, organism-based
In short: (§3)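 H22 tumor-bearing Kunming mice received oral dosing once daily in 0.5% CMC-Na for 2 weeks. Serum Trp and Kyn were measured by HPLC on a C18 column with 15 mM sodium acetate (pH 3.6) containing 4% acetonitrile, UV detection at 280 and 360 nm. Kyn/Trp ratio calculated. n = 9–10/group.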

[16] = biological target: T2, Tryptophan 2,3-dioxygenase; experiment: Binding affinity to human TDO assessed as change in spectral signal at 200 uM by CPMG NMR spectrometry analysis
Target sequence in this assay (P48775 whole entry, looked up): as the sequence (P48775 whole entry) above

H22 [17] = experiment: Antitumor activity against mouse H22 cells implanted in Kunming mouse assessed as reduction in tumor volume at 100 mg/kg, po qd administered for 2 weeks and measured at 2 days interval during compound dosing relative to control; type: functional; parameters: scale not given: the % may be the effect or the level left
In short: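 H22 ascites cells (2 × 10⁶/mouse) passaged twice intraperitoneally in Kunming mice, diluted in saline, then implanted sc into the right forelimb (2 × 10⁶ cells). Therapy began once the tumor reached 5 mm diameter: oral dosing once daily in 0.5% CMC-Na, vehicle controls, for 2 weeks. Calipers every 2 days; volume = long × short²/2. n = 9−10 mice/group.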

[18] = biological target: T4, Indoleamine 2,3-dioxygenase 2 (Homo sapiens) (UniProt Q6ZQW0); experiment: Binding affinity to human IDO2 assessed as change in spectral signal at 200 uM by CPMG NMR spectrometry analysis
T4 sequence (whole entry): T3 sequence (Q6ZQW0 whole entry)

Mus musculus [19] = experiment: In vivo blockade of kynurenine pathway in Kunming mouse implanted with mouse H22 cells assessed as increase in tryptophan level in serum at 100 mg/kg, po qd for 2 weeks by HPLC analysis; type: functional, organism-based; in short: as §3
[20] = tested on: Lewis lung carcinoma cell line; experiment: Antitumor activity against mouse LLC cells implanted in C57BL/6 mouse assessed as reduction in tumor volume at 100 mg/kg, po qd administered for 2 weeks and measured at 2 days interval during compound dosing relative to control; type: functional; parameters: scale not given: the % may be the effect or the level left
In short: (§4)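 Tumor cells (LLC, or H22 ascites cells after two intraperitoneal passages in Kunming mice) injected sc into the right forelimb at 2 × 10⁶ per mouse, in female 6–8-week C57BL/6 or Kunming mice. Oral dosing once daily began at 5 mm tumor diameter and continued 2 weeks. Vehicle was 0.5% CMC-Na. Volume was read by caliper every 2 days as long × short²/2. Tumors were weighed at sacrifice. n = 9–10/group.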

[21] = tested on: Lewis lung carcinoma cell line; experiment: Antitumor activity against mouse LLC cells implanted in C57BL/6 mouse assessed as reduction in tumor weight at 100 mg/kg, po qd administered for 2 weeks and measured post-treatment; type: functional, organism-based; in short: as §4
Homo sapiens = species: Homo sapiens; experiment: Inhibition of IDO1/TDO in IFNgamma-treated human HeLa cells assessed as T cell proliferation at 1 uM measured after 2 days in presence of IL-2, anti-CD3 and IFN-gamma by CFSE dye based flow cytometry analysis (reference value: 11.7 %); parameters: scale not given: the % may be the effect or the level left
In short: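 CFSE-labelled human PBMC lymphocytes (1 × 10⁶/well) were cocultured with HeLa cells (2 × 10⁵/well), a 5:1 ratio, in 150 U/mL IL-2, 100 ng/mL anti-CD3 and 60 ng/mL IFN-γ. Compound was tested at 40 nM, 200 nM, 500 nM or 1 μM. Proliferation was read by flow cytometry after 2 days, three independent experiments.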

[22] = biological target: T4, Indoleamine 2,3-dioxygenase 2 (Homo sapiens); experiment: Binding affinity to human IDO2 at 200 uM by STD NMR spectrometry analysis
H22 [23] = experiment: Antitumor activity against mouse H22 cells implanted in Kunming mouse assessed as reduction in tumor weight at 100 mg/kg, po qd administered for 2 weeks and measured post-treatment; type: functional, organism-based; in short: as §4
[24] = biological target: T2, Tryptophan 2,3-dioxygenase; experiment: Binding affinity to human TDO at 200 uM by STD NMR spectrometry analysis
Target sequence in this assay (P48775 whole entry, looked up): as the sequence (P48775 whole entry) above

Row | Compound | IC50 ([2]; read-out: IC50) [µM] | IC50 [3] [µM] | Ki [4] [µM] | Ki [5] [µM] | IC50 [6] [µM] | IC50 [7] [µM] | IC50 [12] [µM] | further results
1 | NS(=O)(=O)NCCNc1nonc1/C(=N/O)Nc1ccc(F)c(Br)c1 |  |  |  |  |  |  |  | Activity [1]: Active
2 | CN1CCN(Cc2ccc3nc4n(c(=O)c3c2)-c2ccccc2C4=O)CC1 | 0.18 | 0.18 | 0.42 |  |  |  |  | 
3 | O=C1c2cc(F)ccc2-n2c1nc1ccc(CN3CCNCC3)cc1c2=O |  | 0.09 |  | 0.12 |  |  |  | 
4 | O=C1c2cc(F)ccc2-n2c1nc1ccc(CN3CCOCC3)cc1c2=O |  | 0.07 |  | 0.34 |  |  |  | 
5 | O=C1c2cc(F)ccc2-n2c1nc1ccc(N3CCOCC3)cc1c2=O |  | 0.5 |  | 2.36 | 20.3 | 6.4 | 79.9 | IC50 ([2]; hela): Not Active; IC50 [8]: Not Active; Ki [9]: Not Active; Ki [10]: Not Active; Ki [11]: Not Active; Ki [13]: 39.1 µM
6 | O=C1c2cc(F)ccc2-n2c1nc1ccc(N3CCCCC3)cc1c2=O | 2.24 | 3.7 |  | 1.56 | 22.2 | 10.1 | 40.1 | Ki ([9]; read-out: Ki): 4.34 µM; Ki [13]: 26.8 µM
7 | CN1CCN(c2ccc3nc4n(c(=O)c3c2)-c2ccccc2C4=O)CC1 | 2.96 | 0.47 |  | 18 | 48.7 | 6.75 | 82.6 | Ki ([9]; read-out: Ki): 7.57 µM; Ki [13]: 48.7 µM
8 | CN(C)Cc1ccc2nc3n(c(=O)c2c1)-c1ccc(F)cc1C3=O |  | 0.06 | 0.09 |  |  |  |  | 
9 | CN(C)c1ccc2nc3n(c(=O)c2c1)-c1ccc(F)cc1C3=O | 0.59 | 0.27 |  | 1.24 | 90.9 | 3.82 | 91.3 | Ki [14]: 45.3 µM; Ki ([9]; read-out: Ki): 8.82 µM
10 | Cn1cc(C[C@H](N)C(=O)O)c2ccccc21 [(L)-1-METHYLTRYPTOPHAN] |  |  |  |  |  |  |  | Activity (Mus musculus [15]): Active; Activity [16]: inactive; Activity (H22 [17]): 15.8%; Activity [18]: inactive; Activity (Mus musculus [19]): inactive; Activity [20]: 33.6%; Activity [21]: Active; Activity (Homo sapiens): 15.8%; Activity [22]: inactive; Activity (H22 [23]): Active; Activity [24]: inactive
11 | CC(C)(C)OC(=O)N1CCN(Cc2ccc3nc4n(c(=O)c3c2)-c2ccc(F)cc2C4=O)CC1 |  | 0.07 | 0.13 |  |  |  |  | 
12 | CN1CCN(c2ccc3nc4n(c(=O)c3c2)-c2ccc(F)cc2C4=O)CC1 | 1.87 | 0.25 | 0.17 |  | 79 | 2.59 | 46.8 | Ki [14]: 19.9 µM; Ki ([10]; read-out: Ki): 6.92 µM
13 | O=C1c2cc(F)ccc2-n2c1nc1ccc(N3CCNCC3)cc1c2=O | 0.76 | 0.29 | 0.67 |  | 17.8 | 3.15 | 41.6 | Ki ([9]; read-out: Ki): 6.08 µM; Ki [13]: 36.9 µM
14 | NS(=O)(=O)NCCNc1nonc1C(=NO)Nc1ccc(F)c(Br)c1 [EPACADOSTAT] |  |  |  |  |  |  | 10.3 | 
